# Screens: PubChem, several laboratories
# NR3A LBD binder: binders of NR3A ligand-binding domain, primary screen, biophysical, differential scanning fluorimetry, uHTS | AID 1259313, 2017 | NR3A LBD differential scanning fluorimetry, Tm shift; 0% = protein alone, 100% = glycine-bound protein | Tm shift relative to glycine control, % at 25 µM | actives 2.5% (n = 340,000);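 active = melting temperature shift of at least 10% of the positive control shift, at one fixed dose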
# DNA FID counter-1: compounds displacing fluorescent DNA intercalator, primary screen, artefact control for HCV NS3 helicase inhibitor project, biochemical, FID fluorescence; DNA fluorescent intercalator displacement; inhibition, % at 7.9 µM; actives 0.17% (n = 290,000);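 also: 0% = vehicle and 100% = reference compound; higher means more ethidium bromide displaced from hairpin DNA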
# FGF22 binding: binders of human FGF22 protein, primary screen, FGF22 synaptogenesis inhibitor project, biophysical, thermal shift, single point | AID 651658, 2012 | activity (Tm shift, normalised), % at 9.99 µM | recombinant FGF22 thermal shift, SYPRO orange fluorescence; percent of sucrose octasulfate shift, DMSO zero | actives 1.5% (n = 340,000) | Fibroblast growth factor 22 (Homo sapiens), Q9HCT0;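 active = mean Tm shift, scaled 0 neutral to 100 positive control, at about 1.3% or above, every replicate too, limit read from the data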
# Target sequence (Q9HCT0 whole entry, looked up): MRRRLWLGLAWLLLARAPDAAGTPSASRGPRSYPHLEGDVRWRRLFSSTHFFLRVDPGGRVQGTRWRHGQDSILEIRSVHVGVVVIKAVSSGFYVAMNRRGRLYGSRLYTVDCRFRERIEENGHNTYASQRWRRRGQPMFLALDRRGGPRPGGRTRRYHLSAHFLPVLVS
# HCV NS3 hel inh: inhibitors of HCV NS3 helicase, primary screen, biochemical, Cy5 molecular beacon fluorescence; actives 0.56% (n = 290,000); Hepatitis C virus NS3 helicase; NS3 helicase DNA unwinding; inhibition, % at 10.9 µM;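 active = inhibition above the mean of all tested compounds plus 3 SD, set per campaign, cut at about 35% in these data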;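 also: 0% = DMSO wells and 100% = thioflavine S control wells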
#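 Material: hepatitis C virus NS3 helicase domain fragment enzyme; measured by: Cy5 fluorescence, 0 and 60 min reads; control set: DMSO and thioflavine S; incubation: 60 min unwinding reaction at 25 °C after ATP addition; read-out basis: % inhibition from 60/0 min fluorescence ratio, DMSO 0%, thioflavine S 100%; repeats: singlicate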
# EBNA-1 inhibitor: EBNA-1 DNA-binding inhibitors, primary screen, biochemical, fluorescence polarization; inhibition, % at 14.8 µM; actives 0.34% (n = 300,000); AID 1950, 2009; in the data active = inhibition above about 28%
# ZTA counter: counter-screen for EBNA-1 inhibitors: inhibitors of Epstein-Barr virus ZTA. inhibition, % at 11 µM. actives 0.15% (n = 320,000). AID 2234. ZTA-DNA binding, fluorescence polarization. P03206; in the data active = inhibition above about 33%
# Target sequence (P03206 whole entry, looked up): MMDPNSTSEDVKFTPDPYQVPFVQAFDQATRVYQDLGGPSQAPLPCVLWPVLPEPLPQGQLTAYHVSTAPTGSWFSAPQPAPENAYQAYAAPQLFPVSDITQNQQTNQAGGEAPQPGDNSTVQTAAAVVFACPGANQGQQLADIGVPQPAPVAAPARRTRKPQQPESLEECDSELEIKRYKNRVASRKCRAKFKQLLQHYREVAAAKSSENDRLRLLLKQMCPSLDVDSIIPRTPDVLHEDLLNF
# NS3 hel confirm: HCV NS3 helicase inhibitors, retest, confirmation, biochemical, Cy5 molecular beacon fluorescence, triplicate; shares compounds with HCV NS3 hel inh; NS3 helicase DNA unwinding; inhibition, % at 10.9 µM; actives 31% (n = 1,600); AID 1943, 2009;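 active = inhibition above the mean of all tested compounds plus 3 SD, cutoff set per campaign, cut at about 36% in these data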
# DNA FID counter-2: compounds displacing fluorescent DNA intercalator, artefact control for HCV NS3 helicase inhibitor project, biochemical, FID fluorescence, triplicate; shares compounds with HCV NS3 hel inh; DNA fluorescent intercalator displacement; inhibition, % at 7.9 µM; actives 4% (n = 1,600); AID 1945, 2009;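 also: 0% = vehicle and 100% = reference compound; higher means more displacement of ethidium bromide from the DNA hairpin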
# FID counter DR: compounds displacing fluorescent intercalator from DNA, dose response, counter-screen for HCV NS3 helicase inhibitor project, biochemical, fluorescence. shares compounds with HCV NS3 hel inh. 120 tested, under 10 active. IC50, µM. fluorescent intercalator displacement from DNA; call rule not given here
# Active calls of the source: *; i = inactive; x = not tested or not shown. Most compounds without a hit are left out; they make up all but 3.6% or so of the library. Rule as the data show it, unless noted: active = inhibition above about 37%; inactive = the rest.
SMILES,NR3A LBD binder,DNA FID counter-1,FGF22 binding,HCV NS3 hel inh,EBNA-1 inhibitor,ZTA counter,NS3 hel confirm,DNA FID counter-2,others
CO[C@H]1CN(C)C(=O)c2ccc(NC(=O)c3ccccc3F)cc2OC[C@@H](C)N(C(=O)c2ccccc2F)C[C@H]1C,x,x,-0.2,x,x,x,x,x,
COc1ccccc1C(=O)/C=C/c1ccc(N2CCCCC2)c([N+](=O)[O-])c1,-4.8,-9.3,0.1,-7.5,-3.8,-10.3,x,x,
CN1CCN(C(c2ccc(Cl)cc2)c2cc(Cl)c3cccnc3c2O)CC1 (configuration not stated),33.8*,-10.6,0.1,46.2*,10.2,2.9,17.1,57.9*,
COCCn1c(=NC(=O)c2cc(-c3cccs3)nc3ccccc23)sc2cc(S(N)(=O)=O)ccc21,28.2*,-8.2,x,64.4*,5.0,11.6,-2.7,-0.4,
COc1ccccc1-c1cn(CC[C@@H]2CC[C@@H](NC(=O)C3CC3)[C@H](CO)O2)nn1,x,x,0.0,x,x,x,x,x,
O=C(Nc1ccc(Cl)cc1)N[C@H]1CC[C@@H](CCn2cc(C3(O)CCCC3)nn2)O[C@@H]1CO,x,x,0.8,x,x,x,x,x,
CC(C)c1cn(CC[C@@H]2CC[C@@H](NC(=O)C3CC3)[C@@H](CO)O2)nn1,x,x,-0.1,x,x,x,x,x,
O=C(NCCNc1ccc(Cl)cc1[N+](=O)[O-])c1ccccc1F,-0.3,-4.9,x,41.1*,-20.1,-13.3,0.8,14.5,
CN(C)c1ccc(/C=N/NC2=NS(=O)(=O)c3ccccc32)cc1,3.8,-15.7,-0.1,39.7*,-4.7,5.0,-5.7,-13.6,
O=C(C[C@H]1C=C[C@H](NC(=O)Nc2ccc3c(c2)OCO3)[C@H](CO)O1)NCc1ccccc1,x,x,0.1,x,x,x,x,x,
CO[C@@H]1CN(C)C(=O)c2ccc(NC(=O)Nc3ccccc3F)cc2OC[C@@H](C)N(Cc2ccccc2F)C[C@H]1C,x,x,0.0,x,x,x,x,x,
COC(=O)C(CCSC)NC(=O)/C=C/c1ccc(OC)cc1 (configuration not stated),-0.8,-8.5,43.5*,5.4,-1.9,-2.9,x,x,
CCCN(CC#CC(O)(c1ccccc1)c1cccnc1)CCC (configuration not stated),-1.9,-1.6,0.0,44.6*,6.1,10.2,-9.9,4.3,
COc1cccc(NC(=O)N2CCN(S(C)(=O)=O)CC2)c1,-3.3,-2.0,0.0,9.6,1.0,2.3,x,x,
CC(C)(C)C(=O)C1=C(O)C(=O)N(Cc2ccccc2)C1c1ccccc1Cl (configuration not stated),1.2,-38.5,0.0,37.8*,5.0,-5.2,14.7,-13.2,
COc1cc(SSc2cc(OC)cc([N+](=O)[O-])c2N)c(N)c([N+](=O)[O-])c1,37.3*,-1.9,-0.5,28.7,-12.8,-16.9,6.8,14.9,
COc1cccc(S(=O)(=O)Nc2ccc3c(c2)[C@H]2C[C@@H](CC(=O)NCCc4ccccc4)O[C@@H](CO)[C@H]2O3)c1,x,x,0.1,x,x,x,x,x,
Cc1ccccc1NC(=O)CSc1nnc(-c2ccco2)c(-c2ccco2)n1,-20.1,-23.6,x,40.7*,2.6,9.6,51.3*,-8.4,FID counter DR=>79.4
CC1(C)Oc2cc(N)c([N+](=O)[O-])cc2O1,-0.2,1.1,x,53.6*,-3.4,4.9,-12.9,3.9,
COCC(=O)N1CC2(CN(Cc3ccc(OC)cc3)C2)c2c([nH]c3cc(OC)ccc23)[C@H]1CO,x,x,-0.3,x,x,x,x,x,
C[C@@H]1CN([C@@H](C)CO)S(=O)(=O)c2ccc(C#CCN(C)C)cc2O[C@H]1CN(C)Cc1ccccc1,x,x,-0.2,x,x,x,x,x,
CC1CC(=O)c2c(cc3c(-c4c(O)cc(O)c5c(O)c6c(cc45)OC(C)CC6=O)c(O)cc(O)c3c2O)O1 (configuration not stated),23.8*,28.1,x,97.8*,20.0,11.9,123.1*,72.3*,
C[C@@H]1CCCCO[C@H](CN(C)C(=O)NC2CCCCC2)[C@H](C)CN([C@@H](C)CO)C(=O)c2cc(NC(=O)Nc3cccc4ccccc34)ccc2O1,x,x,-0.3,x,x,x,x,x,
C[C@@H](NC(=O)C[C@@H]1C[C@H]2c3cc(NC(=O)c4cccnc4)ccc3O[C@H]2[C@H](CO)O1)c1ccccc1,x,x,-0.2,x,x,x,x,x,
c1ccc(Cc2ccc(OCCCNC3CCCC3)cc2)cc1,x,23.4,x,-44.0,17.9,1.8,x,x,
SMILES,NR3A LBD binder,DNA FID counter-1,FGF22 binding,HCV NS3 hel inh,EBNA-1 inhibitor,ZTA counter,NS3 hel confirm,DNA FID counter-2,others
O=C(NC(=S)Nc1c(Cl)cc(Cl)cc1Cl)c1ccccc1,x,x,0.2,x,x,x,x,x,
CCCCOc1ccc(-c2cc(C(F)(F)F)c(C#N)c(SCC(=O)O)n2)cc1,-4.8,-37.8,x,42.8*,-1.7,-23.6,81.0*,-14.0,FID counter DR=i
CCCc1nc(SCC(=O)O)c2sc(=S)n(-c3ccccc3)c2n1,1.2,-19.4,-0.1,36.8*,-6.2,7.5,1.2,-21.3,
CCOc1ccccc1-c1c2cc(O)c(=O)cc-2oc2cc(O)c(O)cc12,-9.4,-16.6,x,52.3*,x,x,93.8*,i,
CC(/C=N/NC(=O)Cc1cc(=O)[nH][nH]1)=C\c1ccccc1,1.5,-22.5,x,39.4*,2.6,5.4,-6.4,2.6,
Nc1ccc(-c2c3ccc(=O)cc-3oc3cc(O)ccc23)cc1C(=O)O,0.8,-21.4,-0.3,2.8,1.6,8.1,x,x,
CC(=O)c1ccc(NC(=O)C(C)N(C)CC(=O)Nc2ccc(N3CCOCC3)cc2)cc1 (configuration not stated),0.0,-17.3,-0.1,8.7,-8.9,-11.2,x,x,
C[C@H]1CN([C@@H](C)CO)C(=O)c2cccc(NC(=O)Nc3ccccc3)c2O[C@@H]1CN(C)CC1CC1,x,x,0.0,x,x,x,x,x,
CCOC(=O)C1Nc2ccc(Br)cc2C2C=CCC12 (configuration not stated),1.4,0.3,-0.1,38.9*,3.4,24.1,26.3,-4.1,
COc1ccc(-n2cnnc2SCC(=O)Nc2cc(S(=O)(=O)N3CCCCC3)ccc2C)cc1,-0.1,-14.7,x,-7.9,11.9,6.3,x,x,
O=C(NN=C1CCN(Cc2ccccc2)CC1)c1ccccc1O,-0.8,-3.5,x,8.5,-2.5,-0.7,x,x,
O=C(Nc1ccccc1)OCCN1CCN(Cc2ccccc2)CCC1=O,-1.8,-19.3,0.1,7.3,-9.3,14.0,x,x,
Cc1sc(NC(=O)/C=C/C(=O)O)c(C(N)=O)c1-c1ccc(C(C)(C)C)cc1,-1.5,-36.6,x,36.5*,0.0,11.6,59.5*,-13.8,
O=C(NCC1CCCO1)c1cc2nc(-c3ccco3)cc(C(F)(F)Cl)n2n1 (configuration not stated),2.6,-10.0,-0.1,51.4*,-11.0,3.0,-10.3,-13.9,
